The list is not random: actives were taken first. Their share in the collection is about 1.8%.
PPC-1+TRAIL kill – compounds killing PPC-1 cancer cells with TRAIL present (potentiator screen, no TRAIL-free arm). 220,000 compounds, 0.41% hits. cell killing (% activity), % at 4 µM or 5 µM. PPC-1 cells + TRAIL, ATPLite viability luminescence;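 active means cell killing above 50% in the first pass at 4 µM, then a duplicate retest at 5 µM averaging 50% or more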;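 further: plate controls were cells with TRAIL plus DMSO for no effect and medium-only wells lacking cells for full effect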
STAT1 inh – inhibitors of IFN-gamma induced STAT1 signaling; inhibition, % at 5.5 µM; NIH 3T3 STAT1-luciferase reporter, luminescence; AID 920; 200,000 compounds, 0.35% hits;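 active means inhibition above a set limit, the mean inhibition across all tested compounds plus 3 SD, cut at about 34% in these data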;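 further: 0% = IFN-gamma with DMSO and 100% = IFN-gamma with 300 µM nifuroxazide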
STAT3 blocker – inhibitors of IL-6 induced STAT3 signaling. 190,000 compounds, 0.89% hits. U3A cells, IL-6 STAT3-luciferase reporter, luminescence; host cell line lacks STAT1. AID 862. inhibition, % at 5.5 µM;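 active means inhibition above the mean inhibition across all screened compounds plus 3 SD, cut at about 44% in these data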;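 further: 0% = DMSO only wells and 100% = 100 µM nifuroxazide control wells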
STAT3 act – STAT3 signaling activation | U3A cells, IL-6 STAT3-luciferase reporter, luminescence; 100% = signal with IL-6 EC80 alone | activation (% of control), % at 5.6 µM | 190,000 compounds, 0.91% hits;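 active means activation above the screen-wide mean of compound activation plus 3 SD, cut at about 130% in these data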;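 further: 0% = background luminescence of wells with medium and substrate only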
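Material: STAT3-luciferase reporter U3A cells; Probe or stimulus: IL-6 (33 ng/mL); Incubation: compound pre-incubation 1 h before IL-6, then 6 h stimulation at 37 °C; Technique: luminescence from STAT3-driven luciferase reporter; Evaluation: % activation versus median of IL-6-stimulated wells; Controls: IL-6-only high control.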
C8 TRAIL sens – caspase-8 TRAIL sensitization | 360,000 compounds, 1% hits | inhibition (viability loss, TRAIL sensitization), % at 10 µM | NB7+C8 cells + TRAIL, ATPlite viability luminescence;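 active means compounds causing at least 50% loss of cell viability in the single-dose screen, relative to plate controls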
Starred values were filed as active, the others as inactive; nt = no result shown.

SMILES	PPC-1+TRAIL kill	STAT1 inh	STAT3 blocker	STAT3 act	C8 TRAIL sens
O=C(Cn1ncc(Cl)c(Cl)c1=O)NC1CCS(=O)(=O)C1 (stereo not given)	-1	nt	nt	nt	4
COC(=O)c1cc2c(s1)-c1cc(F)ccc1OC2	15	nt	nt	nt	-3
Cc1coc2cc3oc(=O)c(CCC(=O)N4CCC(C(=O)O)(c5ccccc5)CC4)c(C)c3cc12	nt	nt	nt	nt	-1
COc1ccc(N2C(=NC(=O)C3CC3)SC3CS(=O)(=O)CC32)cc1Cl (stereo not given)	nt	nt	nt	nt	19
O=C(CSc1nnc(NC(=O)c2ccc(F)cc2)s1)NC1CCCC1	nt	nt	nt	nt	63*
Nc1sccc1C(=O)N1CCN(c2ccccc2)CC1	nt	nt	nt	nt	-8
COc1cccc(NC(=O)c2ccc3c(c2)CCCC3)c1	nt	nt	nt	nt	65*
Nc1ccc2c(c1)C(=O)c1ccccc1-2	nt	nt	nt	nt	-19
C[C@@H]1CN([C@@H](C)CO)C(=O)c2cc(Br)cnc2O[C@H]1CN(C)C(=O)c1ccncc1	nt	nt	nt	nt	-11
C[C@H](NC(=O)c1ncn2c1c(=O)[nH]c1ccccc12)c1ccccc1	nt	nt	nt	nt	22
Cc1cccc(C)c1-n1c(C)cc(/C=N\Nc2ccc([N+](=O)[O-])cn2)c1C	23	2	17	90	8
Cc1ccc(NC(=O)c2cc3ccccc3oc2=O)cc1S(=O)(=O)N(C)C	28	58*	100*	20	56*
COc1ccc2nc(NC(=O)Nc3ccccc3OC)sc2c1	nt	nt	nt	nt	44
CCCNC(=O)c1cc(C2CCCN(C(=O)c3cc(F)ccc3C)C2)on1 (stereo not given)	nt	nt	nt	nt	1
CN(c1cccc(NC(=O)c2ccc(Cl)c(S(=O)(=O)Nc3ccccc3)c2)c1)S(C)(=O)=O	24	45*	20	89	0
Cc1ccc(-c2csc(Nc3ccccn3)n2)cc1	nt	nt	nt	nt	62*
O=C(Nc1ccc(Oc2cccnc2)cc1)c1cccc([N+](=O)[O-])c1	23	-12	13	87	15
Cc1ccc(N=Nc2c(O)c3ccccc3[nH]c2=O)c(S(=O)(=O)N(C)C)c1	55*	nt	nt	nt	nt
Cc1ccccc1OCC(=O)Nc1cccc(C(=O)O)c1	35	97*	103*	9	37
O=C(CC[C@H]1O[C@@H](n2ccc(=O)[nH]c2=O)[C@H](O)[C@@H]1O)NCCc1c[nH]c2ccccc12	nt	nt	nt	nt	-15
c1ccc2c(-c3nc(-c4ccncc4)no3)cccc2c1	16	-32	-37	136*	-1
Cc1cccc(OCC(=O)N(Cc2ccc(F)cc2)C2CCS(=O)(=O)C2)c1C (stereo not given)	nt	nt	nt	nt	-11
Nc1nc(-c2ccc(Oc3ccccc3)cc2)cs1	nt	nt	nt	nt	10
O=C(Nc1ccc(O)cc1)c1ccc2c(c1)C(=O)N(Cc1ccccc1)C2=O	nt	nt	nt	nt	63*
Cc1cc([N+](=O)[O-])c2ccccc2c1NS(=O)(=O)c1ccccc1	nt	nt	nt	nt	-2
SMILES	PPC-1+TRAIL kill	STAT1 inh	STAT3 blocker	STAT3 act	C8 TRAIL sens
Oc1ccccc1C=Nc1ccccc1-c1nc2ccccc2[nH]1	3	-27	-10	105	52*
COc1ncnc2c1ncn2CCCN1CCN(Cc2ccc(C)cc2)CC1	nt	nt	nt	nt	-4
Cc1cccc(/C(N)=N/OC(=O)c2ccncc2)c1	nt	nt	nt	nt	18
COc1ccccc1N(C(=O)CCl)c1cn(C(C)=O)c2ccccc12	23	nt	nt	nt	92*
Cc1ccc(OCC(=O)N(C)CC(=O)Nc2ccccc2Cl)c([N+](=O)[O-])n1	nt	nt	nt	nt	-3
CCN(CC(=O)Nc1ccccc1OC)C(=O)CSCC(=O)Nc1ccc(OC)cc1	nt	nt	nt	nt	-4
C#CCSc1nnc(-c2ccc(C)cc2)o1	17	-31	20	84	90*
Oc1ccc(-c2n[nH]c(C(F)(F)F)c2-c2ccccc2)c(O)c1	20	41*	72*	40	30
Fc1cccc(Cc2c(C3CCCCC3)nc3c4ccccc4ccn23)c1	nt	nt	nt	nt	7
CCOC(=O)c1cc2ccc3ccccc3c2s1	3	-54	-118	203*	19
Nc1c(C(=O)Nc2cccc(C(=O)O)c2)sc2nc3c(cc12)CCCC3	nt	nt	nt	nt	82*
COC(=O)c1ccc(NC(=O)c2ccccc2C(=O)Nc2ccc(C(=O)OC)cc2)cc1	nt	nt	nt	nt	24
CC1(C(=O)NS(=O)(=O)c2ccccc2Cl)CCN1C(=O)CCc1cccs1 (stereo not given)	nt	nt	nt	nt	-11
CCCc1cc(=O)[nH]c(SCC(=O)Nc2sccc2C#N)n1	nt	nt	nt	nt	2
CC(C)Oc1ccc(CSc2nnc3n(C)c(=O)c4c5c(sc4n23)CCCC5)cc1	nt	-4	5	100	-14
CCc1cc2c(=O)c(-c3cnn(-c4ccccc4)c3)c(C)oc2cc1OCC(=O)Nc1ccc(F)c(F)c1	15	-4	5	96	52*
CC(=O)c1sc(NC(=O)CCN2C(=O)c3ccccc3C2=O)nc1C	nt	nt	nt	nt	-8
Cc1ccc(C(=O)Nc2cccc(C(=O)O)c2)cc1	38	82*	98*	19	nt
O=C(Sc1cccc2cccnc12)c1ccccc1Br	nt	nt	nt	nt	-4
COc1ccc(Cc2nnc(N/N=C/c3ccc(O)cc3O)[nH]c2=O)cc1OC	5	-4	5	97	51*

Bioassay records from PubChem.
